Measured values reported in ChEMBL document CHEMBL3271979, “Inhibition of solid tumors by nitrosoureas. 1. Lewis lung carcinoma” (1977).
Activity calls are given as the source filed them. The calls are words filed in the database; no cut-off is given here.

system: not listed separately; experiment: Antitumor activity against mouse early Lewis lung carcinoma allografted in BDF1 mouse assessed as increase in host life span at 38 mg/kg, ip administered as single dose on 1 or 2 days post-tumor implantation; type: functional; settings: route intraperitoneal
Method in brief: (§1)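 BDF1 mice (C57Blk/6 × DBA/2) implanted sc by trocar with ~40 mg Lewis lung tumor fragments from bacteriologically sterile donor tumors. Single ip dose on day 1 or 2, as a solution or suspension in water (CMC or gum acacia) or saline (HPC or Tween 80). Read-out is […]. Same-dose toxicity controls were run in nontumor-bearing mice.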

Row | Structure (SMILES) | ILS at 38 mg/kg
1 | O=NN(CCCl)C(=O)N[C@H]1CC[C@H](O)CC1 | 146%

system: not listed separately; experiment: Antitumor activity against mouse early Lewis lung carcinoma allografted in BDF1 mouse assessed as increase in host life span at 13 mg/kg, ip administered as single dose on 1 or 2 days post-tumor implantation; type: functional; settings: route intraperitoneal
Method in brief: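 Early disease: BDF1 mice carrying sc trocar implants of about 40 mg Lewis lung fragments. One ip dose given on day 1 or 2 after implant, in distilled water or saline, at ≤0.5 ml. Endpoints were % increase in life-span of dying animals and delay in days for the primary tumor to reach 1 g. Untreated controls served as reference.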

Row | Structure (SMILES) | ILS at 13 mg/kg
2 | O=NN(CCCl)C(=O)N[C@H]1CC[C@H](C(=O)O)CC1 | 33%

system: not listed separately; experiment: Antitumor activity against mouse early Lewis lung carcinoma allografted in BDF1 mouse assessed as increase in host life span at 30 mg/kg, ip administered as single dose on 1 or 2 days post-tumor implantation; type: functional; settings: route intraperitoneal; method in brief: as §1

Row | Structure (SMILES) | ILS at 30 mg/kg
3 | O=NN(CCCl)C(=O)N[C@H]1CC[C@H](C(=O)O)CC1 | 115%

system: not listed separately; experiment: Antitumor activity against mouse early Lewis lung carcinoma allografted in BDF1 mouse assessed as increase in host life span at 26 mg/kg, ip administered as single dose on 1 or 2 days post-tumor implantation; type: functional; settings: route intraperitoneal; method in brief: as §1

Row | Structure (SMILES) | ILS at 26 mg/kg
4 | O=NN(CCCl)C(=O)N[C@H]1CC[C@H](O)CC1 | 84%

system: not listed separately; experiment: Antitumor activity against mouse early Lewis lung carcinoma allografted in BDF1 mouse assessed as time delay in tumor growth at 38 mg/kg, ip administered as single dose on 1 or 2 days post-tumor implantation; type: functional; settings: route intraperitoneal
Method in brief: (§2)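 BDF1 mice (C57Blk/6 × DBA/2) implanted sc by trocar with ~40 mg Lewis lung tumor fragments from bacteriologically sterile donors. A single ip dose was given on day 1 or 2, as a solution or suspension in water or saline with suspending agent, at ≤0.5 ml. Tumors were measured by caliper at least twice weekly, with weight = ab²/2. Delay was taken as the days for the tumor to reach 1 g.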

Row | Structure (SMILES) | Time
5 | O=NN(CCCl)C(=O)N[C@H]1CC[C@H](O)CC1 | 10.2 days

system: Mus musculus; experiment: Antitumor activity against mouse advanced Lewis lung carcinoma allografted in BDF1 mouse assessed as disease cure at 32 mg/kg, ip administered as single dose on 7th day post-tumor implantation measured for 80 days post-drug treatment; type: functional, organism-based; design: dose 32 mg/kg; settings: not given
Method in brief: (§3)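 BDF1 mice (C57Blk/6 × DBA/2) implanted sc by trocar with Lewis lung tumor fragments of about 40 mg, taken only from bacteriologically sterile donor tumors. Mice bearing tumors of about 400 mg (day 6-7) were selected. Each received a single ip dose on day 7, at or below the LD10 in normal mice. Groups were of 10 mice. Tumor weight was taken from calipers as w = ab²/2, measured at least twice weekly. Matched non-tumor mice served as toxicity controls.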

Row | Structure (SMILES) | Activity
6 | C[C@H]1S(=O)(=O)C[C@@H](NC(=O)N(CCCl)N=O)CS1(=O)=O | inactive
7 | O=NN(CCCl)C(=O)NCCCl [CARMUSTINE] | inactive
8 | O=NN(CCCl)C(=O)NCCF | inactive
9 | COC(=O)[C@H]1CC[C@H](NC(=O)N(CCCl)N=O)CC1 | inactive

system: Mus musculus; experiment: Antitumor activity against mouse advanced Lewis lung carcinoma allografted in BDF1 mouse assessed as disease cure at 30 mg/kg, ip administered as single dose on 7th day post-tumor implantation measured for 80 days post-drug treatment; type: functional, organism-based; design: dose 30 mg/kg; settings: not given; method in brief: as §3

Row | Structure (SMILES) | Activity
10 | O=NN(CCCl)C(=O)N[C@H]1CC[C@H](C(=O)O)CC1 | inactive

system: Mus musculus; experiment: Antitumor activity against mouse advanced Lewis lung carcinoma allografted in BDF1 mouse assessed as disease cure at 21 mg/kg, ip administered as single dose on 7th day post-tumor implantation measured for 80 days post-drug treatment; type: functional, organism-based; design: dose 21 mg/kg; settings: not given; method in brief: as §3

Row | Structure (SMILES) | Activity
11 | COC(=O)[C@H]1CC[C@H](NC(=O)N(CCCl)N=O)CC1 | inactive

system: not listed separately; experiment: Antitumor activity against mouse advanced Lewis lung carcinoma allografted in BDF1 mouse assessed as increase in host life span at 30 mg/kg, ip administered as single dose on 7th day post-tumor implantation; type: functional; settings: route intraperitoneal
Method in brief: (§4)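 BDF1 mice (C57Blk/6 × DBA/2) implanted sc by trocar with about 40 mg Lewis lung tumor fragments from bacteriologically sterile donors. Advanced-disease groups held tumors of about 400 mg by day 6-7, sized by caliper (w = ab²/2). Single ip injection on day 7, in water or saline vehicle, at or below the LD10 in normal mice. Tumors measured at least twice weekly.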

Row | Structure (SMILES) | ILS at 30 mg/kg
12 | O=NN(CCCl)C(=O)N[C@H]1CC[C@H](C(=O)O)CC1 | 67%

system: not listed separately; experiment: Antitumor activity against mouse advanced Lewis lung carcinoma allografted in BDF1 mouse assessed as increase in host life span at 21 mg/kg, ip administered as single dose on 7th day post-tumor implantation; type: functional; settings: route intraperitoneal; method in brief: as §4

Row | Structure (SMILES) | ILS at 21 mg/kg
13 | COC(=O)[C@H]1CC[C@H](NC(=O)N(CCCl)N=O)CC1 | 113%

system: Mus musculus; experiment: Antitumor activity against mouse advanced Lewis lung carcinoma allografted in BDF1 mouse assessed as complete regression of established tumor at 32 mg/kg, ip administered as single dose on 7th day post-tumor implantation; type: functional, organism-based; design: dose 32 mg/kg; settings: not given; method in brief: as §4

Row | Structure (SMILES) | inhibition
14 | C[C@H]1S(=O)(=O)C[C@@H](NC(=O)N(CCCl)N=O)CS1(=O)=O | inactive
15 | O=NN(CCCl)C(=O)NCCCl [CARMUSTINE] | inactive
16 | O=NN(CCCl)C(=O)NCCF | inactive

system: not listed separately; experiment: Antitumor activity against mouse early Lewis lung carcinoma allografted in BDF1 mouse assessed as time delay in tumor growth at 13 mg/kg, ip administered as single dose on 1 or 2 days post-tumor implantation; type: functional; settings: route intraperitoneal
Method in brief: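 Sc trocar implants of about 40 mg Lewis lung fragments in BDF1 mice. A single ip injection was given on day 1 or 2, in water or physiological saline, at ≤0.5 ml. Tumor size came from caliper length and width as w = ab²/2, measured at least twice weekly. Growth delay is the extra days taken to reach 1 g, compared with untreated controls.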

Row | Structure (SMILES) | Time
17 | O=NN(CCCl)C(=O)N[C@H]1CC[C@H](C(=O)O)CC1 | 7.6 days

system: not listed separately; experiment: Antitumor activity against mouse early Lewis lung carcinoma allografted in BDF1 mouse assessed as time delay in tumor growth at 30 mg/kg, ip administered as single dose on 1 or 2 days post-tumor implantation; type: functional; settings: route intraperitoneal; method in brief: as §2

Row | Structure (SMILES) | Time
18 | O=NN(CCCl)C(=O)N[C@H]1CC[C@H](C(=O)O)CC1 | 20 days

system: not listed separately; experiment: Antitumor activity against mouse early Lewis lung carcinoma allografted in BDF1 mouse assessed as time delay in tumor growth at 26 mg/kg, ip administered as single dose on 1 or 2 days post-tumor implantation; type: functional; settings: route intraperitoneal; method in brief: as §2

Row | Structure (SMILES) | Time
19 | O=NN(CCCl)C(=O)N[C@H]1CC[C@H](O)CC1 | 3.3 days

system: not listed separately; experiment: Antitumor activity against mouse advanced Lewis lung carcinoma allografted in BDF1 mouse assessed as increase in host life span at 32 mg/kg, ip administered as single dose on 7th day post-tumor implantation; type: functional; settings: route intraperitoneal; method in brief: as §4

Row | Structure (SMILES) | ILS at 32 mg/kg
20 | C[C@H]1S(=O)(=O)C[C@@H](NC(=O)N(CCCl)N=O)CS1(=O)=O | 10%
21 | O=NN(CCCl)C(=O)NCCF | 44%
22 | COC(=O)[C@H]1CC[C@H](NC(=O)N(CCCl)N=O)CC1 | 86%

system: not listed separately; experiment: (§5) Antitumor activity against mouse early Lewis lung carcinoma allografted in ip dosed BDF1 mouse assessed as disease cure administered as single dose on 1 or 2 days post-tumor implantation measured for 80 days post-drug treatment; type: functional; settings: not given
Method in brief: (§6)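 BDF1 mice implanted sc by trocar with ~40 mg Lewis lung fragments from sterile donor tumors. A single ip dose was given on day 1 or 2 after implant, in water or saline vehicle. Cures were scored in animals observed for at least 80 days after treatment. Drug-toxicity controls were matched non-tumor-bearing mice monitored for body weight and deaths.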

Row | Structure (SMILES) | Activity
23 | O=NN(CCCl)C(=O)N[C@H]1CC[C@H](O)CC1 | 10%
24 | O=NN(CCCl)C(=O)N[C@H]1CC[C@H](C(=O)O)CC1 | >50%

system: Mus musculus; experiment: as §5; type: functional; settings: not given; method in brief: as §6

Row | Structure (SMILES) | Activity
25 | C[C@H]1S(=O)(=O)C[C@@H](NC(=O)N(CCCl)N=O)CS1(=O)=O | inactive

system: Mus musculus; experiment: Antitumor activity against mouse early Lewis lung carcinoma allografted in ip dosed BDF1 mouse administered as single dose on 1 or 2 days post-tumor implantation measured for 80 days post-drug treatment; type: functional, organism-based; settings: not given; method in brief: as §6

Row | Structure (SMILES) | Activity
26 | C[C@H]1S(=O)(=O)C[C@@H](NC(=O)N(CCCl)N=O)CS1(=O)=O | inactive

system: not listed separately; experiment: Ratio of ED50 for antitumor activity against mouse L1210 cells allografted in ip dosed mouse to LD10 for mouse; settings: not given

Row | Structure (SMILES) | Ratio
27 | O=NN(CCCl)C(=O)N[C@H]1CC[C@H](O)CC1 | 0.4
28 | C[C@H]1S(=O)(=O)C[C@@H](NC(=O)N(CCCl)N=O)CS1(=O)=O | 0.6
29 | O=NN(CCCl)C(=O)N[C@H]1CC[C@H](C(=O)O)CC1 | 0.6

system: Mus musculus; experiment: Antitumor activity against mouse advanced Lewis lung carcinoma allografted in ip dosed BDF1 mouse assessed as complete regression of established tumor administered as single dose on day 6 or 7 post-tumor implantation; type: functional, organism-based; settings: not given; method in brief: as §3

Row | Structure (SMILES) | inhibition
30 | O=NN(CCCl)C(=O)N[C@H]1CC[C@H](O)CC1 | inactive
31 | C[C@H]1S(=O)(=O)C[C@@H](NC(=O)N(CCCl)N=O)CS1(=O)=O | inactive
32 | O=NN(CCCl)C(=O)NCCCl [CARMUSTINE] | inactive
33 | COC(=O)[C@H]1CC[C@H](NC(=O)N(CCCl)N=O)CC1 | Active

system: Mus musculus; experiment: Antitumor activity against mouse advanced Lewis lung carcinoma allografted in ip dosed BDF1 mouse assessed as disease cure administered as single dose on day 6 or 7 post-tumor implantation; type: functional, organism-based; settings: not given; method in brief: as §3

Row | Structure (SMILES) | Activity
34 | C[C@H]1S(=O)(=O)C[C@@H](NC(=O)N(CCCl)N=O)CS1(=O)=O | inactive
35 | O=NN(CCCl)C(=O)N[C@H]1CC[C@H](C(=O)O)CC1 | Active
36 | COC(=O)[C@H]1CC[C@H](NC(=O)N(CCCl)N=O)CC1 | inactive

system: not listed separately; experiment: Antitumor activity against mouse advanced Lewis lung carcinoma allografted in ip dosed BDF1 mouse assessed as increase in host lifespan administered as single dose on day 6 or 7 post-tumor implantation; type: functional; settings: not given
Method in brief: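 Advanced Lewis lung model: about 40 mg fragments implanted sc by trocar into BDF1 mice, and mice with tumors of about 400 mg (day 6-7) selected. Tumor weight from calipers, w = ab²/2. Agent given as one ip dose in distilled water or physiological saline. Nontumor-bearing mice received matching doses as toxicity controls.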

Row | Structure (SMILES) | ILS
37 | O=NN(CCCl)C(=O)N[C@H]1CC[C@H](O)CC1 | <25%
38 | C[C@H]1S(=O)(=O)C[C@@H](NC(=O)N(CCCl)N=O)CS1(=O)=O | >25%
39 | O=NN(CCCl)C(=O)NCCCl [CARMUSTINE] | <25%
